Tests used:
[1] = target: T1, Hsp90 co-chaperone Cdc37 (Homo sapiens) (UniProt Q16543); assay: Inhibition of CDC37 phosphorylation in human 786-O cells at 10 uM measured after 48 hrs by immunoblot analysis relative to control
T1 sequence (whole entry): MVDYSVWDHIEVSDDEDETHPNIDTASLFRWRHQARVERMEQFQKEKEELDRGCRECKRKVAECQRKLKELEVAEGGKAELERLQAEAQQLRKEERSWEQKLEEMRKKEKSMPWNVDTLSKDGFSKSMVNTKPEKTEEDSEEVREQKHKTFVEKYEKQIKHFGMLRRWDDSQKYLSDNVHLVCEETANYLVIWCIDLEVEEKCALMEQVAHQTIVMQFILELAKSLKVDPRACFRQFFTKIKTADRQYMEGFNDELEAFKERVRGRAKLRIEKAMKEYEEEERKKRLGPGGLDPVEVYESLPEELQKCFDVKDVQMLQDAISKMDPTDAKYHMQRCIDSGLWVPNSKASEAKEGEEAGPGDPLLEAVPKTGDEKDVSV

[2] = Upregulation of PARP cleavage in human U-937 cells by measuring signal 1 at 10 uM measured after 48 hrs by immunoblot analysis; assay type: functional
Summary of the method: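 U937 cells exposed to compound or DMSO for 48 h, then lysed in Laemmli buffer. Lysates were run on 8–16% gradient SDS-PAGE, semi-dry blotted to PVDF and probed for PARP. Detection used IR-fluorescent secondary antibodies. The cleaved/uncleaved PARP signal ratio was obtained by densitometry. Results are representative of two independent experiments.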

[3] = target: Glycogen synthase kinase-3 beta (Homo sapiens) (UniProt P49841); assay: Inhibition of human recombinant GSK3B at 2 uM by Eurofins kinase assay relative to control
[4] = Antiproliferative activity against HEK293 cells assessed as inhibition of cell growth measured after 3 to 4 days by MTT assay; assay type: toxicity, cell-based; conditions: human, time 3-4 day
Summary of the method: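 HEK293 cells grown in DMEM with 2 mM L-glutamine, 1% pen/strep and 10% FCS. Cells were seeded at 5000 per well, left overnight, then given medium with 1% FCS plus compound or DMSO (max. 0.2% final). They were grown 3–4 days at 37 °C in 5% CO₂ with no medium change, and growth was read by MTT.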

[5] = target: Mitogen-activated protein kinase 12 (Homo sapiens) (UniProt P53778); assay: Inhibition of human recombinant MAPK12 at 2 uM by Eurofins kinase assay relative to control
[6] = target: Serine/threonine-protein kinase TBK1 (Homo sapiens) (UniProt Q9UHD2); assay: Inhibition of human TBK1 at 2 uM by Eurofins kinase assay relative to control
[7] = target: Vascular endothelial growth factor receptor 3 (Homo sapiens) (UniProt P35916); assay: Inhibition of human recombinant FLT4 at 2 uM by Eurofins kinase assay relative to control
[8] = Upregulation of PARP cleavage in human U-937 cells by measuring signal 2 at 15 uM measured after 48 hrs by immunoblot analysis; assay type: functional
Summary of the method: (§1)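 U937 lymphoma cells grown in RPMI with 2 mM L-glutamine, 1 % pen/strep and 10 % FCS; exposed to compound or DMSO solvent control for 48 h. Total cellular proteins harvested and immunoblotted with an antibody against phosphorylated CK2-substrate motifs and for PARP. Read-out is the densitometric ratio of cleaved to uncleaved PARP signal. Representative of two independent experiments.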

[9] = target: Casein kinase I isoform gamma-1 (Homo sapiens) (UniProt Q9HCP0); assay: Inhibition of human recombinant GST tagged CSNK1G1 expressed in insect cells at 2 uM by Eurofins kinase assay relative to control
[10] = target: Serine/threonine-protein kinase haspin (Homo sapiens) (UniProt Q8TF76); assay: Inhibition of human recombinant GSG2 at 2 uM by Eurofins kinase assay relative to control
[11] = target: Eukaryotic translation initiation factor 2 subunit 2 (Homo sapiens) (UniProt P20042); assay: Inhibition of eIF2beta phosphorylation in human 786-O cells at 6 uM measured after 48 hrs by immunoblot analysis relative to control
786-0 = assay: Induction of cell death in human 786-0 cells assessed as cell viability measured after 11 hrs by CellCyteX live-cell microscopy analysis; assay type: functional, cell-based; conditions: dose 10-20 µM
Summary of the method: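 786-O cells seeded at 3×10³ per well and grown 24 h. Compound was then added in culture medium containing 125 nM Cytotox Green, at 0.2% (v/v) final DMSO, and kept at 37 °C in 5% CO₂. Green fluorescence images of dead cells were taken every 3 h by live-cell microscopy and normalized to the DMSO control. Results are representative of three independent measurements.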

[12] = target: Dual specificity tyrosine-phosphorylation-regulated kinase 1B (Homo sapiens) (UniProt Q9Y463); assay: Inhibition of human recombinant DYRK1B at 2 uM by Eurofins kinase assay relative to control
[13] = target: Hepatocyte growth factor receptor (Homo sapiens) (UniProt P08581); assay: Inhibition of human MET at 2 uM by Eurofins kinase assay relative to control
[14] = target: Signal transducer and activator of transcription 3 (Homo sapiens) (UniProt P40763); assay: Inhibition of STAT3 phosphorylation in human 786-O cells at 6 uM measured after 48 hrs by immunoblot analysis relative to control
[15] = Upregulation of PARP cleavage in human U-937 cells by measuring signal 2 at 30 uM measured after 48 hrs by immunoblot analysis; assay type: functional
Summary of the method: as §1

[16] = target: Homeodomain-interacting protein kinase 1 (Homo sapiens) (UniProt Q86Z02); assay: Inhibition of human recombinant HIPK1 at 2 uM by Eurofins kinase assay relative to control
[17] = target: Dual specificity protein kinase CLK4 (Homo sapiens) (UniProt Q9HAZ1); assay: Inhibition of human recombinant CLK4 at 2 uM by Eurofins kinase assay relative to control
[18] = target: T1, Hsp90 co-chaperone Cdc37 (Homo sapiens); assay: Inhibition of CDC37 phosphorylation in human 786-O cells at 6 uM measured after 48 hrs by immunoblot analysis relative to control
[19] = target: Aurora kinase B (Homo sapiens) (UniProt Q96GD4); assay: Inhibition of human recombinant AURKB at 2 uM by Eurofins kinase assay relative to control
[20] = target: Signal transducer and activator of transcription 3 (Homo sapiens) (UniProt P40763); assay: Inhibition of STAT3 phosphorylation in human 786-O cells at 8 uM measured after 48 hrs by immunoblot analysis relative to control
[21] = test system: Receptor-type tyrosine-protein kinase FLT3 (Homo sapiens), P36888 [D835Y]; assay: Inhibition of human recombinant his tagged FLT3 D835Y expressed in insect cells at 2 uM by Eurofins kinase assay relative to control
[22] = target: Eukaryotic translation initiation factor 2 subunit 2 (Homo sapiens) (UniProt P20042); assay: Inhibition of eIF2beta phosphorylation in human 786-O cells at 10 uM measured after 48 hrs by immunoblot analysis relative to control
[23] = Upregulation of PARP cleavage in human U-937 cells by measuring signal 2 at 5 uM measured after 48 hrs by immunoblot analysis; assay type: functional
Summary of the method: as §1

Sequence of Eukaryotic translation initiation factor 2 subunit 2 (Homo sapiens) (P20042 whole entry): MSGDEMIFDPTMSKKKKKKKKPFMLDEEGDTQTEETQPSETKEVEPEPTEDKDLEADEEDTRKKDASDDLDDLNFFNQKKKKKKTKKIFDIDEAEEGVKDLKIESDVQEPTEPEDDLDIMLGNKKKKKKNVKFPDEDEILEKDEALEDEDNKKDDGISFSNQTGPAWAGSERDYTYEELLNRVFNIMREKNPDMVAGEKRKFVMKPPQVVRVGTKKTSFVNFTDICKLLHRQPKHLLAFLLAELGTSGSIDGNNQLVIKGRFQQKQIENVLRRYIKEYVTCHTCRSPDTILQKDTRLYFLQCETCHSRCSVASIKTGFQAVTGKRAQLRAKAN
Sequence of Signal transducer and activator of transcription 3 (Homo sapiens) (P40763 whole entry): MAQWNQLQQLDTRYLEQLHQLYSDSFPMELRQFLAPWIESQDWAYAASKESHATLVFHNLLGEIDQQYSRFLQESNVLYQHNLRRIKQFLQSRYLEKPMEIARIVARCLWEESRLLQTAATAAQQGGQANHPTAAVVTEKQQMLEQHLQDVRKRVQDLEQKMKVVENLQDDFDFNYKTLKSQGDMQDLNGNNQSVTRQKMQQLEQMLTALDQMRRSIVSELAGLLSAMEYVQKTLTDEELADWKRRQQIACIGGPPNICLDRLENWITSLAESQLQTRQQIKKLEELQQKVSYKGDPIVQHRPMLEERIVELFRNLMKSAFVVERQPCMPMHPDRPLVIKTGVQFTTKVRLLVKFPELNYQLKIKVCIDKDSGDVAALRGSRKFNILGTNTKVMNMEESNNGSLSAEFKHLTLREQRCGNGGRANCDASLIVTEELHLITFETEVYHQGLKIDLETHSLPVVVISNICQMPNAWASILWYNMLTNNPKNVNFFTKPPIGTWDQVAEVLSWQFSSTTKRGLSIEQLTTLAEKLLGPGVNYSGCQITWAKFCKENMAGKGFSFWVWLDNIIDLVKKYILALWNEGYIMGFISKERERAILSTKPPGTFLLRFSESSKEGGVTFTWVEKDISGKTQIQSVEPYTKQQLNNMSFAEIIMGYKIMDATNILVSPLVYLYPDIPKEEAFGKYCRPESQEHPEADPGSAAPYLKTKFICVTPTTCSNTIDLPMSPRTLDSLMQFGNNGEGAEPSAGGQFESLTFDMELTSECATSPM
Sequence of Glycogen synthase kinase-3 beta (Homo sapiens) (P49841 whole entry, looked up): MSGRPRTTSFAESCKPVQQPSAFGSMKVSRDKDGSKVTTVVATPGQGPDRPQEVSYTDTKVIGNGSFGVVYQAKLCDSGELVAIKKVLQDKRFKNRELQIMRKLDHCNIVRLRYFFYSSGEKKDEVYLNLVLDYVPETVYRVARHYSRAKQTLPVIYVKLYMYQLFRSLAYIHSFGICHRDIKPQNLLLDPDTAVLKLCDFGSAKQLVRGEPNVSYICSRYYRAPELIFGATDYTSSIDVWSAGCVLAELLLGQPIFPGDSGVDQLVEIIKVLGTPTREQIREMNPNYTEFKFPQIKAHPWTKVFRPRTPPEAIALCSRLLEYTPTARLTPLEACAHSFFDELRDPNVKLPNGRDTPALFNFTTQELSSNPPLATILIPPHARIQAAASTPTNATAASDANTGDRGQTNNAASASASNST
Sequence of Casein kinase I isoform gamma-1 (Homo sapiens) (Q9HCP0 whole entry, looked up, canonical isoform): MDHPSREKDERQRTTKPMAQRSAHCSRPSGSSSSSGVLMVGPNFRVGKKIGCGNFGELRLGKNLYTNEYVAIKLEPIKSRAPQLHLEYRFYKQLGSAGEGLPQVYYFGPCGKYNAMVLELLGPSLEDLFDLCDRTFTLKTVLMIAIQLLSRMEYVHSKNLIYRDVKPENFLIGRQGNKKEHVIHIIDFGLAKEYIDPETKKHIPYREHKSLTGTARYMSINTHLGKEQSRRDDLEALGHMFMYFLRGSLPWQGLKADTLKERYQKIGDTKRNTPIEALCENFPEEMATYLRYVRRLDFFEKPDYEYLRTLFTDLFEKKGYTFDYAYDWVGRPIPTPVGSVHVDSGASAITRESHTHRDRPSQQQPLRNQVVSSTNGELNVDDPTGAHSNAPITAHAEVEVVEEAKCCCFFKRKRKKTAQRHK
Sequence of Hepatocyte growth factor receptor (Homo sapiens) (P08581 whole entry): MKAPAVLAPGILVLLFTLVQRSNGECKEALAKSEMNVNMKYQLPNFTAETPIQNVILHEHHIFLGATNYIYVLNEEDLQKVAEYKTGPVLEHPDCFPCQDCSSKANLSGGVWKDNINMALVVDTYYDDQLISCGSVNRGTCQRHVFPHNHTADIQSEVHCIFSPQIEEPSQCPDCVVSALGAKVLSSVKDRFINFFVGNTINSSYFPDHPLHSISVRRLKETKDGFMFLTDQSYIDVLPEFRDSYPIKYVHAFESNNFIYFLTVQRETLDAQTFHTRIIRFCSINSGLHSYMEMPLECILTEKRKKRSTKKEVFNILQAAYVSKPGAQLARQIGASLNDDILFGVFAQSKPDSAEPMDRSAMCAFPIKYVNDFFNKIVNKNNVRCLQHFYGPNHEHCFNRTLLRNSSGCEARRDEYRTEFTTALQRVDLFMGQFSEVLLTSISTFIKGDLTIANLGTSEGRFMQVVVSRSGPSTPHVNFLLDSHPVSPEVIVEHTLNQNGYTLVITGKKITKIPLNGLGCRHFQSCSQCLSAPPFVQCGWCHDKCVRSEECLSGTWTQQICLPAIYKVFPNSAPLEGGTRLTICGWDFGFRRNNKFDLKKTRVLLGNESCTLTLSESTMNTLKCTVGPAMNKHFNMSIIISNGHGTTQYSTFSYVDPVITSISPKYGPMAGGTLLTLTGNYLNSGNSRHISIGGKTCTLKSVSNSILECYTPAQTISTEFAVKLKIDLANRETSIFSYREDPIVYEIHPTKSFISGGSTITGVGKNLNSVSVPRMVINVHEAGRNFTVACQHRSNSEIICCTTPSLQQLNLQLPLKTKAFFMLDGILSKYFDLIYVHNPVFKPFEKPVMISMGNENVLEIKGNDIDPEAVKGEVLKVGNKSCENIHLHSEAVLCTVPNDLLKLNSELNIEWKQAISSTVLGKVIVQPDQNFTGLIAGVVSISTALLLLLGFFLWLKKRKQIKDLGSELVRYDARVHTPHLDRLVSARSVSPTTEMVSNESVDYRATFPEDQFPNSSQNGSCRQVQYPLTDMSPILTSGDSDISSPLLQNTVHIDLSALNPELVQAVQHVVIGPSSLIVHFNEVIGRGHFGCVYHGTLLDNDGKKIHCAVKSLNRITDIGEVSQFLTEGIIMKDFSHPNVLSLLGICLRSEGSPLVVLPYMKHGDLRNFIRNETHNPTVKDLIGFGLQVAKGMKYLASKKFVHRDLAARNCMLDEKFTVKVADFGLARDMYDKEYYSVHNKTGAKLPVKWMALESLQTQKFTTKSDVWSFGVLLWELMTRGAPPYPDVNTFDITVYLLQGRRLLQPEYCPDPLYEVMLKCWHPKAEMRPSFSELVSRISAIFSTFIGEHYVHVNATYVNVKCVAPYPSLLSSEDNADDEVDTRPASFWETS
Sequence of Homeodomain-interacting protein kinase 1 (Homo sapiens) (Q86Z02 whole entry, looked up): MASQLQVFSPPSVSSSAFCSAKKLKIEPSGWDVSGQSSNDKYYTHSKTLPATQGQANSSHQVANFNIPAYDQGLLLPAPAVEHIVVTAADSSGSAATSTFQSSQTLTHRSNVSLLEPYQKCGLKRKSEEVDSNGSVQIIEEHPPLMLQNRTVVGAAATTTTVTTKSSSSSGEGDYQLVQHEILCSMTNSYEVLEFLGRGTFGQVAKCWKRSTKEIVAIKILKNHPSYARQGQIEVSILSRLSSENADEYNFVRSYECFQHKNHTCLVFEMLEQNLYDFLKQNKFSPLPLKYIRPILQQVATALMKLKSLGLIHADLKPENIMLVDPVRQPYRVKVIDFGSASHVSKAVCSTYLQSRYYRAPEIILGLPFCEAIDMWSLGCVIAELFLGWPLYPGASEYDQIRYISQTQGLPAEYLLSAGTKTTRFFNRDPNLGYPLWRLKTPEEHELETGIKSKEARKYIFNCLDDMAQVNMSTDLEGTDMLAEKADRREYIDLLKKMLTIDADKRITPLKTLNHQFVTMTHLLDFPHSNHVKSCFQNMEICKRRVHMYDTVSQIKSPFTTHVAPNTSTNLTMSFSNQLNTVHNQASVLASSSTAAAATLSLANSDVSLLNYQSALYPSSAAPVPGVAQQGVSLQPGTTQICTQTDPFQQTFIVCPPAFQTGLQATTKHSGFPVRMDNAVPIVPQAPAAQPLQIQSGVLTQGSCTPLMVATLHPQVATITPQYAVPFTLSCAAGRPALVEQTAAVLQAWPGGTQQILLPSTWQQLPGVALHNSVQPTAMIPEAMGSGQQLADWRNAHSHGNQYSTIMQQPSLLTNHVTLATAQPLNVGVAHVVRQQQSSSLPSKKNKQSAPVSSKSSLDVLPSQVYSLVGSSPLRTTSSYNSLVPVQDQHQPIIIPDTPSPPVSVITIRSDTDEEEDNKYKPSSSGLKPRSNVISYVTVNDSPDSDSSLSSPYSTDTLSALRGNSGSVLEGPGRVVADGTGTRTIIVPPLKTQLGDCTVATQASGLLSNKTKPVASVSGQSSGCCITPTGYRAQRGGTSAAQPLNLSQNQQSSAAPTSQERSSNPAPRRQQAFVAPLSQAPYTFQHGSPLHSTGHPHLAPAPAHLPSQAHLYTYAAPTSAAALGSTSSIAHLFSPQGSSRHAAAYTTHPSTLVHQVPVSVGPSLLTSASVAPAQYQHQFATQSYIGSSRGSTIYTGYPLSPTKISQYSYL
Sequence of Mitogen-activated protein kinase 12 (Homo sapiens) (P53778 whole entry): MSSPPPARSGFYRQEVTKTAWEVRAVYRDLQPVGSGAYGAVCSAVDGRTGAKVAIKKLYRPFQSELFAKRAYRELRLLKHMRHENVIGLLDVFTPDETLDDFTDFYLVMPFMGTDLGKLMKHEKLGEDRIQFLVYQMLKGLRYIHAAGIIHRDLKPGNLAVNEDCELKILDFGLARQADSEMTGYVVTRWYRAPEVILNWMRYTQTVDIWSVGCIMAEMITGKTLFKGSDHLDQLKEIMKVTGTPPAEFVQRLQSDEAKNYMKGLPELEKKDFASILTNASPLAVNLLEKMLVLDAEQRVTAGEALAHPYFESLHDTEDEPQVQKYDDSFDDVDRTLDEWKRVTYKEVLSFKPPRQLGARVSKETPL

inhibition [1]: 12% | inhibition [3]: 0% | inhibition [5]: 5% | inhibition [6]: 4% | inhibition [7]: 5% | inhibition [9]: 21% | inhibition [10]: 5% | inhibition [11]: 0% | inhibition [12]: 2% | inhibition [13]: 2% | inhibition [14]: 64% | inhibition [16]: 5% | inhibition [17]: 11% | inhibition [18]: 0% | inhibition [19]: 4% | inhibition [20]: 80% | inhibition [21]: 11% | inhibition [22]: 83%
SMILES: Clc1ccc(N2CCN(c3ncnc4sc5c(c34)CCNC5)CC2)cc1.O=C(O)C(F)(F)F
Activity [2]: 89% | GI50 [4]: 30 µM | Activity [8]: 72% | Activity (786-0): Dose-dependent-effect | Activity [15]: 95% | Activity [23]: 17%
